Laboratory results as given in ChEMBL document CHEMBL1629494, “New amino acid esters of salicylanilides active against MDR-TB and other microbes” (Eur J Med Chem, 2010).
Values after ≈ are worked out from the molar mass of the structure shown.

Experiments:
Assay type in all cases: functional
[1] = Selectivity index, ratio of IC50 for human PBMC to MIC for multidrug-resistant Mycobacterium tuberculosis 357/2005
How it was run: (§1)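 SI = PBMC IC50 (MTT cytotoxicity) divided by the MIC against the named M. tuberculosis strain. MIC taken after 14 days of incubation at 37 °C by the micromethod.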

[2] = Selectivity index, ratio of IC50 for human PBMC to MIC for multidrug-resistant Mycobacterium tuberculosis 53/2009; how it was run: as §1
[3] = Selectivity index, ratio of IC50 for human PBMC to MIC for multidrug-resistant Mycobacterium tuberculosis 362/1998; how it was run: as §1
[4] = Selectivity index, ratio of IC50 for human PBMC to MIC for multidrug-resistant Mycobacterium tuberculosis 9449/2007; how it was run: as §1
[5] = tested on: Mycobacterium tuberculosis; test: Antimycobacterial activity against multidrug-resistant Mycobacterium tuberculosis 357/2005 after 14 days by micromethod; conditions: 357/2005, 336 h
How it was run: (§2)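 Clinical MDR/XDR M. tuberculosis strains, all resistant to INH, RIF, rifabutine and streptomycin, some with further resistances. Tested by the MIC micromethod across a concentration series descending from 1000.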

[6] = tested on: Mycobacterium tuberculosis; test: Antimycobacterial activity against multidrug-resistant Mycobacterium tuberculosis 357/2005 after 21 days by micromethod; conditions: 357/2005, 504 h; how it was run: as §2
[7] = tested on: Mycobacterium tuberculosis; test: Antimycobacterial activity against multidrug-resistant Mycobacterium tuberculosis 53/2009 after 14 days by micromethod; conditions: 53/2009, 336 h; how it was run: as §2
[8] = tested on: Mycobacterium tuberculosis; test: Antimycobacterial activity against multidrug-resistant Mycobacterium tuberculosis 53/2009 after 21 days by micromethod; conditions: 53/2009, 504 h
How it was run: (§3)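 MDR M. tuberculosis strains, all resistant to INH, RIF, rifabutine and streptomycin (9449/2007 to these four). Micromethod with compounds added as DMSO solutions in a twofold series from 1000 μmol/L downward; lowest level used 1 μmol/L. Incubated at 37 °C and read at 14 and 21 days; MIC is the lowest concentration giving growth inhibition.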

[9] = tested on: Mycobacterium tuberculosis; test: Antimycobacterial activity against extensively drug resistant Mycobacterium tuberculosis Praha 1 after 14 days by micromethod; conditions: Praha 1, 336 h; how it was run: as §2
[10] = tested on: Mycobacterium tuberculosis; test: Antimycobacterial activity against extensively drug resistant Mycobacterium tuberculosis Praha 1 after 21 days by micromethod; conditions: Praha 1, 504 h; how it was run: as §2
[11] = tested on: Mycobacterium tuberculosis; test: Antimycobacterial activity against extensively drug resistant Mycobacterium tuberculosis Praha 131 after 14 days by micromethod; conditions: Praha 131, 336 h; how it was run: as §2
[12] = tested on: Mycobacterium tuberculosis; test: Antimycobacterial activity against extensively drug resistant Mycobacterium tuberculosis Praha 131 after 21 days by micromethod; conditions: Praha 131, 504 h; how it was run: as §2
[13] = tested on: Mycobacterium tuberculosis; test: Antimycobacterial activity against multidrug-resistant Mycobacterium tuberculosis 362/1998 after 14 days by micromethod; conditions: 362/199, 336 h; how it was run: as §2
[14] = tested on: Mycobacterium tuberculosis; test: Antimycobacterial activity against multidrug-resistant Mycobacterium tuberculosis 362/1998 after 21 days by micromethod; conditions: 362/1998, 504 h; how it was run: as §2
[15] = tested on: Mycobacterium tuberculosis; test: Antimycobacterial activity against multidrug-resistant Mycobacterium tuberculosis 9449/2007 after 14 days by micromethod; conditions: 9449/2007, 336 h; how it was run: as §3
[16] = tested on: Mycobacterium tuberculosis; test: Antimycobacterial activity against multidrug-resistant Mycobacterium tuberculosis 9449/2007 after 21 days by micromethod; conditions: 9449/2007, 504 h; how it was run: as §3

Structure (SMILES)	Selectivity Index [1]	Selectivity Index [2]	Selectivity Index [3]	Selectivity Index [4]	MIC [5] [µM]	MIC [6] [µM]	MIC [7] [µM]	MIC [8] [µM]	MIC [9] [µM]	MIC [10] [µM]	MIC [11] [µM]	MIC [12] [µM]	MIC [13] [µM]	MIC [14] [µM]	MIC [15] [µM]	MIC [16] [µM]
CC(=O)N[C@@H](Cc1ccccc1)C(=O)Oc1ccc(Cl)cc1C(=O)Nc1ccc(Cl)c(Cl)c1	22	22	22	22	2 (≈ 1.01 µg/mL)	2 (≈ 1.01 µg/mL)	1 (≈ 0.506 µg/mL)	2 (≈ 1.01 µg/mL)	1 (≈ 0.506 µg/mL)	2 (≈ 1.01 µg/mL)	2 (≈ 1.01 µg/mL)	2 (≈ 1.01 µg/mL)	1 (≈ 0.506 µg/mL)	2 (≈ 1.01 µg/mL)	2 (≈ 1.01 µg/mL)	4 (≈ 2.02 µg/mL)
CC(=O)N[C@@H](Cc1ccccc1)C(=O)Oc1ccc(Cl)cc1C(=O)Nc1ccc(C(F)(F)F)cc1	6.1	6.1	6.1	6.1	1 (≈ 0.505 µg/mL)	2 (≈ 1.01 µg/mL)	1 (≈ 0.505 µg/mL)	1 (≈ 0.505 µg/mL)	1 (≈ 0.505 µg/mL)	2 (≈ 1.01 µg/mL)	1 (≈ 0.505 µg/mL)	2 (≈ 1.01 µg/mL)	1 (≈ 0.505 µg/mL)	1 (≈ 0.505 µg/mL)	2 (≈ 1.01 µg/mL)	2 (≈ 1.01 µg/mL)
CC(=O)N[C@@H](Cc1ccccc1)C(=O)Oc1ccc(Br)cc1C(=O)Nc1ccc(C(F)(F)F)cc1	24.1	24.1	24.1	24.1	2 (≈ 1.1 µg/mL)	2 (≈ 1.1 µg/mL)	1 (≈ 0.549 µg/mL)	2 (≈ 1.1 µg/mL)	1 (≈ 0.549 µg/mL)	2 (≈ 1.1 µg/mL)	2 (≈ 1.1 µg/mL)	2 (≈ 1.1 µg/mL)	1 (≈ 0.549 µg/mL)	1 (≈ 0.549 µg/mL)	1 (≈ 0.549 µg/mL)	2 (≈ 1.1 µg/mL)
NNC(=O)c1ccncc1 [ISONIAZID]					14.6 (≈ 2 µg/mL)	14.6 (≈ 2 µg/mL)	14.6 (≈ 2 µg/mL)	14.6 (≈ 2 µg/mL)	14.6 (≈ 2 µg/mL)	14.6 (≈ 2 µg/mL)	14.6 (≈ 2 µg/mL)	14.6 (≈ 2 µg/mL)	14.6 (≈ 2 µg/mL)	14.6 (≈ 2 µg/mL)	58.3 (≈ 8 µg/mL)	58.3 (≈ 8 µg/mL)
